Only some compounds are listed: those with a hit (about 3.7% of all), similar ones and a draw of the others.
Cl transport mod – KCC2 cotransporter modulators, thallium flux, primary screen, cell-based, HEK293 KCC2, FluoZin-2 fluorescence, MLSMR; B-score of Tl+ flux slope (higher = more flux/activation; lower = inhibition) at 10 µM; KCC2 cells, thallium flux FluoZin-2 fluorescence; hit rate 2.2% among 190,000;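 active = thallium flux slope and its plate-corrected score both differing from the plate sample mean at a set confidence after two filtering rounds, in either direction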;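 also: slope of fluorescence scaled to starting intensity during 10 to 20 s after thallium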
MDM2 E3 inh – MDM2-luciferase reporter signal enhancers, primary screen, MDM2 E3 ligase inhibitor project, cell-based, luminescence, 1536-well. cell-based MDM2 ubiquitination luciferase reporter, 2 h; 0 = plate control, 100 = twice control, blank-subtracted. signal enhancement, % at 5 µM. hit rate 0.11% among 210,000. AID 1230, 2008;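 active = signal enhancement of 30% or more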;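 also: luminescence tracks abundance of the self-degrading MDM2-luciferase fusion protein; higher signal means inhibition of MDM2 E3 ligase activity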
Target sequence (Q00987 whole entry, looked up, the tested form may be a part): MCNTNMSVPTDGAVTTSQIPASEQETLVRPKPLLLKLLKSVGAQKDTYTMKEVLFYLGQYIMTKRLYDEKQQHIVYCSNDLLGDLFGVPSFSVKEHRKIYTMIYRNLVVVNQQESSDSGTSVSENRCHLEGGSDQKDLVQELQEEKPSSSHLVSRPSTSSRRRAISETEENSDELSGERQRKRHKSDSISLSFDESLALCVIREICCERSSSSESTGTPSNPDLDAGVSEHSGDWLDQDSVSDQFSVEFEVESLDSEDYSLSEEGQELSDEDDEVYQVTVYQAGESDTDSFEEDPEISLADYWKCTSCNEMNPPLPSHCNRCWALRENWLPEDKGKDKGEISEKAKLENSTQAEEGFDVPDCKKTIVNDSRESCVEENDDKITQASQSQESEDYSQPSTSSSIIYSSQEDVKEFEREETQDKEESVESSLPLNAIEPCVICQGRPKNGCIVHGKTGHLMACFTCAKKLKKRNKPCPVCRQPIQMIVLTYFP
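System: stable MDM2–luciferase fusion reporter cells / Input: 2000 cells seeded into each well / Schedule: 4 h settle plus 2 h compound, 37 °C / Compound: single-point 5 µM / Buffer or medium: cells held in DMEM / Benchmarks: control and blank well means / Evaluation: percent signal gain over controls, blank-subtracted / Measured by: luciferase luminescence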
Arbovirus inh – antivirals against arbovirus infection, primary screen, cell-based, full library, 10K replicate subset; arbovirus infection cell-based antiviral screen; inhibition, % at 10 µM; hit rate 0.37% among 200,000; AID 1251, 2008; in the data active = inhibition above about 30%
m-calpain inh – inhibitors of pig calpain II, primary screen, biochemical, fluorogenic peptide substrate, 1536-well. purified calpain II, 30 min. inhibition, % at 16 µM. AID 1236, 2008. hit rate 0.37% among 220,000;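 active = inhibition above about 50%, limit read from the data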
PKD1 kinase inh – inhibitors of human PKD1 kinase, biochemical, fluorescence polarization. AID 797, 2007. hit rate 0.056% among 200,000. PKD1 kinase fluorescence polarization assay. inhibition, % (no concentration beside the values). Serine/threonine-protein kinase D1 (Homo sapiens), Q15139; in the data active = inhibition above about 50%
ROMK mod – ROMK potassium channel modulators, primary screen, cell-based, thallium flux, MLSMR library; ATP-sensitive inward rectifier potassium channel 1 (Homo sapiens), P48048; Tet-inducible ROMK, thallium flux fluorescence; actives lie on both sides; B-score at 10 µM; hit rate 2% among 130,000; AID 1918, 2009;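 active = signal ratio slope over the read window, or its plate-corrected B-score, at least 3 SD from the plate mean, either direction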;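 also: B-score of the F/F0 ratio slope over 7 to 12 s after thallium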
KCC2 secondary – KCC2 modulators in sodium-free buffer, confirmation, cell-based, HEK293 KCC2, thallium flux, secondary assay; normalised thallium flux (F/F0 slope) at 10 µM; hit rate 15% among 3,700; shares compounds with Cl transport mod; FluoZin2 fluorescence; active compounds read high;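 active = thallium flux slope above the same plate's solvent-only control mean plus 3 SD; inconclusive = the two replicate wells disagree; inactive = no significant difference from solvent-only control wells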
KCC2 bumet counter – thallium flux persisting under bumetanide in KCC2 cells, confirmation, counter-screen for KCC2 modulator project, cell-based, HEK293 KCC2, FluoZin2, secondary assay 3. shares compounds with Cl transport mod. HEK293-KCC2 + bumetanide/ouabain; active compounds read high. normalized thallium flux at 10 µM. hit rate 49% among 3,700. AID 1714, 2009;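 active = thallium entry rate above the same plate's blocked-transporter control wells by more than 3 SD; inconclusive = the two repeat wells disagree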;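 also: raw slope of fluorescence over initial fluorescence between 10 and 20 s after thallium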
KCC2 secondary2 – KCC2 modulators without ouabain present, confirmation, cell-based, HEK293 KCC2, thallium flux, FluoZin2, secondary assay 2; shares compounds with Cl transport mod; thallium flux FluoZin2 fluorescence; actives lie on both sides; F/F0 rise rate, 10–20 s post-thallium; normalized thallium flux at 10 µM; hit rate 23% among 3,700; AID 1715, 2009;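 active = thallium flux slope more than 3 SD above or below the plate's solvent-only control mean, mostly below; inconclusive = the two repeat wells disagreed; inactive = no significant shift from solvent-only controls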
HEK293 Tl flux – thallium flux modulation in parental HEK cells, confirmation, counter-screen for KCC2 modulator project, cell-based, counterscreen 1. HEK293 parental cells, thallium flux FluoZin2, ouabain; baseline-ratio fluorescence slope, 10–20 s after thallium. thallium flux rate (normalised fluorescence) at 10 µM. hit rate 46% among 3,700. shares compounds with Cl transport mod;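 active = thallium flux rate significantly above the same plate's solvent-only control wells, beyond their mean plus 3 SD; inconclusive = the two replicate wells gave conflicting results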
KCC2 ouabain – KCC2 inhibitors and activators, ouabain retest, confirmation, HEK-KCC2 cells; HEK293-KCC2, thallium flux FluoZin2 fluorescence; bidirectional: low = inhibitor, high = activator; shares compounds with Cl transport mod; raw Tl+ flux slope (below DMSO = inhibition, above = activation) at 10 µM; hit rate 48% among 3,700;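 active = thallium flux slope beyond 3 SD from same-plate DMSO control mean in most replicates, usually higher, sometimes lower; inconclusive = repeat tests gave conflicting results; inactive = no significant difference from controls in most replicates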;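 also: slope of initial-normalized fluorescence between seconds 10 and 20 after thallium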
HEK counter2 – native HEK Tl+ uptake effects, second counter-screen – HEK cells, counterscreen 2, counter-screen for KCC2 modulator project, confirmation; AID 1718, 2009; hit rate 33% among 3,700; thallium flux slope at 10 µM; shares compounds with Cl transport mod; HEK293 parental, thallium flux FluoZin-2 fluorescence slope;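 active = thallium flux slope above the same plate's solvent-control mean plus 3 SD in both duplicate wells; inconclusive = duplicate wells that disagreed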;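 also: run without ouabain in cells lacking the KCC2 cotransporter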
Numbers stand for hits.

Screening COC(=O)c1ccc(C2c3c(oc4ccccc4c3=O)C(=O)N2CCCN2CCOCC2)cc1 (stereo unspecified) returned Cl transport mod -4.5, MDM2 E3 inh inactive, Arbovirus inh inactive, m-calpain inh inactive, PKD1 kinase inh inactive, KCC2 secondary inactive, KCC2 bumet counter 0.0061, KCC2 secondary2 inactive, HEK293 Tl flux inactive, KCC2 ouabain inactive and HEK counter2 inactive.
`COc1cccc(-n2nc(C(=O)N3CC(C)CC(C)C3)c3ccccc3c2=O)c1` (stereo unspecified) gave Cl transport mod 4.37, MDM2 E3 inh inactive, Arbovirus inh inactive, m-calpain inh inactive, PKD1 kinase inh inactive, ROMK mod inactive, KCC2 secondary inactive, KCC2 bumet counter inactive, KCC2 secondary2 inactive, HEK293 Tl flux inactive, KCC2 ouabain inactive and HEK counter2 inactive.
O=C(Oc1ccc(=O)n(-c2ccccc2)n1)c1ccc(Cl)cc1 was read as Cl transport mod inactive, MDM2 E3 inh inactive, Arbovirus inh inactive, m-calpain inh inactive and PKD1 kinase inh inactive.
For CCOc1ccc(Br)cc1S(=O)(=O)Nc1nc(CN2CCOCC2)nc2sc(C)c(C)c12 the results were Cl transport mod inactive, MDM2 E3 inh inactive, Arbovirus inh inactive, m-calpain inh inactive and PKD1 kinase inh inactive.
c1ccc2ncc(-n3cnnn3)cc2c1 was read as Cl transport mod 2.97, MDM2 E3 inh inactive, Arbovirus inh inactive, m-calpain inh inactive, PKD1 kinase inh inactive, ROMK mod inactive, KCC2 secondary inactive, KCC2 bumet counter inactive, KCC2 secondary2 inactive, HEK293 Tl flux inactive, KCC2 ouabain inactive and HEK counter2 inactive.
CCOc1ccc(-c2csc(/C(C#N)=C\c3ccc(O)c([N+](=O)[O-])c3)n2)cc1 was read as Cl transport mod inactive, MDM2 E3 inh inactive, Arbovirus inh inactive, m-calpain inh inactive, PKD1 kinase inh inactive and ROMK mod inactive.
For CC(Sc1n[nH]c(N)n1)C(=O)Nc1ccc(Cl)cn1 (stereo unspecified) the results were Cl transport mod inactive, MDM2 E3 inh inactive, Arbovirus inh inactive, m-calpain inh inactive, PKD1 kinase inh inactive and ROMK mod inactive.
Screening Cc1sc2c(c1C)c(=O)nc1n2Cc2ccccc2-1 returned MDM2 E3 inh inactive, Arbovirus inh inactive, m-calpain inh inactive, PKD1 kinase inh inactive, ROMK mod inactive, KCC2 secondary inactive, KCC2 bumet counter inactive, KCC2 secondary2 inactive, HEK293 Tl flux inactive, KCC2 ouabain inactive and HEK counter2 inactive.
O=[N+]([O-])c1cc(Br)c(O)c(/C=N/Nc2nnnn2-c2cccc3ccccc23)c1 was read as Cl transport mod -3.2, MDM2 E3 inh inactive, Arbovirus inh inactive, m-calpain inh inactive, PKD1 kinase inh inactive, ROMK mod inactive, KCC2 secondary inactive, KCC2 bumet counter inactive, KCC2 secondary2 inconclusive, HEK293 Tl flux inconclusive, KCC2 ouabain inconclusive and HEK counter2 inactive.
`COc1ccc(Cl)cc1C(=O)NC(C)C` gave Cl transport mod inactive, MDM2 E3 inh inactive, Arbovirus inh inactive, m-calpain inh inactive, PKD1 kinase inh inactive and ROMK mod inactive.
COc1ccc(S(=O)(=O)N2CCCCCC2)cc1NC(=O)Cc1cc(OC)c(OC)c(OC)c1 was read as Cl transport mod inactive, MDM2 E3 inh inactive, Arbovirus inh inactive, m-calpain inh inactive, PKD1 kinase inh inactive and ROMK mod inactive.
For O=[N+]([O-])c1ccc(NC(=S)NCCc2ccc(Cl)cc2)cc1 the results were Cl transport mod -5, MDM2 E3 inh inactive, Arbovirus inh inactive, m-calpain inh 68, PKD1 kinase inh inactive, KCC2 secondary inactive, KCC2 bumet counter inactive, KCC2 secondary2 0.026, HEK293 Tl flux inconclusive, KCC2 ouabain inactive and HEK counter2 inactive.
For O=C(NC(=S)Nc1ccccc1N1CCN(C(=O)c2ccccc2)CC1)c1cccs1 the results were Cl transport mod inactive, MDM2 E3 inh inactive, m-calpain inh inactive and ROMK mod inactive.
For CC(C)(C)c1ccc(C(=O)CC(=O)c2cc(Cl)ccc2O)cc1 the results were Cl transport mod 4.4, MDM2 E3 inh inactive, Arbovirus inh inactive, m-calpain inh inactive, PKD1 kinase inh inactive, ROMK mod inactive, KCC2 secondary inactive, KCC2 bumet counter 0.018, KCC2 secondary2 inactive, HEK293 Tl flux 0.023, KCC2 ouabain 0.025 and HEK counter2 0.017.
CC(=O)c1nc2ccccc2n1S(=O)(=O)c1ccc(C)cc1 was read as Cl transport mod 5.6, MDM2 E3 inh inactive, Arbovirus inh inactive, PKD1 kinase inh inactive, ROMK mod inactive, KCC2 secondary inactive, KCC2 bumet counter inconclusive, KCC2 secondary2 inactive, HEK293 Tl flux inactive, KCC2 ouabain inactive and HEK counter2 inactive.
`CCCCCCC(C)OC(=O)Nc1cccc2ccccc12` (stereo unspecified) gave Cl transport mod inactive, MDM2 E3 inh inactive and m-calpain inh inactive.
Cc1ccc(NC(=O)c2ccccc2-c2ccc(C(F)(F)F)cc2)cc1S(=O)(=O)N1CCOCC1 was read as Cl transport mod 3.8, MDM2 E3 inh inactive, Arbovirus inh inactive, m-calpain inh inactive, PKD1 kinase inh inactive, KCC2 secondary inactive, KCC2 bumet counter inactive, KCC2 secondary2 inactive, HEK293 Tl flux inactive, KCC2 ouabain inactive and HEK counter2 inactive.
